How the values were obtained:
[1] = Antitumor activity against mouse Gardner lymphosarcoma cell allografted in mouse at 1.0 to 2.0 mg/kg/day, ip; assay type: functional; conditions: route intraperitoneal
Summary of the method: (§1)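 Sulfate salts given ip on days 1-9 against ROS and GLS in mice; tumor growth scored as percent inhibition versus controls (+++ = 75-100%, ++ = 50-75%, ± = under 25%).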

[2] = Antitumor activity against mouse Ridgeway osteogenic sarcoma cells allografted in mouse at 1 to 2 mg/kg/day, ip; assay type: functional; conditions: route intraperitoneal; summary of the method: as §1

SMILES	TGI [1] [%]	TGI [2] [%]
CC[C@]1(O)C[C@@H]2C[C@H](c3cc4c(cc3OC)N(C)[C@H]3[C@@](O)(C(=O)NN)[C@H](O)[C@]5(CC)C=CCN6CC[C@]43[C@@H]65)c3[nH]c4ccccc4c3CCN(C2)C1	<25	<25
CC[C@]1(O)C[C@@H]2C[C@H](c3cc4c(cc3OC)N(C)[C@H]3[C@@](O)(C(N)=O)[C@H](O)[C@]5(CC)C=CCN6CC[C@]43[C@@H]65)c3[nH]c4ccccc4c3CCN(C2)C1.O=S(=O)(O)O	<25	<25

— ChEMBL document CHEMBL3272325, “Structure-activity relationships of dimeric Catharanthus alkaloids. 1. Deacetylvinblastine amide (vindesine) sulfate” (J Med Chem, 1978)
